TRPC4 PAM: allosteric potentiators of mouse TRPC4 channel | B-score at 10 µM | HEK293 TRPC4beta/mu-opioid, DAMGO EC20, Fluo-4 Ca2+ flux; hits give high values | actives 0.42% (n = 310,000) | Q9QUQ5;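 active = B-score of calcium response area above 5 SD of library B-scores, with initial fluorescence ratio within 5 SD of library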;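 also: B-score of integrated fluorescence ratio over time as area under calcium response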
TRPC4 inh: TRPC4 (mouse) channel inhibition | B-score at 10 µM | actives 0.39% (n = 300,000) | HEK293 TRPC4beta/mu-opioid, DAMGO-evoked Fluo4 calcium flux; hits give low values | AID 2247 | Q9QUQ5;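 active = B-score over 3 SD under the library average, no early fluorescence shift, positive overall ratio signal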
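test system = HEK293 cells with stable TRPC4beta plus mu-opioid receptor expression | detection = Fluo4 Ca2+ flux fluorescence | read-out = integrated fluorescence ratio relative to baseline, converted to per-well B score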
TRPC6 inhibitor: mouse TRPC6 channel inhibition; HEK293-TRPC6, membrane potential dye, ACh-evoked depolarization; hits give low values; B-score at 10 µM; Q61143; actives 1.1% (n = 310,000);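 active = B-score under library mean minus 3 SD, initial fluorescence not abnormally high, positive integrated signal ratio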;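 also: B-score derived from integrated fluorescence ratio over the kinetic read; more negative B-score means stronger inhibition of depolarization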
TRPC4 act: opens the mouse TRPC4 cation channel | Q9QUQ5 | actives 0.49% (n = 310,000) | HEK293 TRPC4beta/mu-opioid, Fluo4 calcium fluorescence; hits give high values | B-score at 10 µM | AID 2237;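 active = B-score above 5 SD of library B-scores, and initial fluorescence ratio not above library mean plus 5 SD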;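 also: positive B-score marks a calcium rise read as TRPC4 activation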
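Assay system: HEK293 stable line with TRPC4beta plus mu-opioid receptor. Times: dye 45 min RT, read 110 s. Measured by: kinetic Fluo4 calcium fluorescence. Measure: B score of integrated ratio. Controls: assay buffer as low control, maximal DAMGO as high control.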
TRPC6 activator: mouse TRPC6 channel activation | B-score at 10 µM | HEK293-TRPC6 membrane potential dye fluorescence; hits give high values | Q61143 | actives 0.13% (n = 310,000);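 active = B-score of the integrated fluorescence ratio above library mean plus 3 SD, and starting fluorescence ratio within library mean plus 5 SD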;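 also: higher score means more depolarization so channel activation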
TRPC4 spec 2: second check of whether TRPC6 inhibitors also affect mouse TRPC4. inhibition, % at 10 µM. shares compounds with TRPC6 inhibitor. HEK293 TRPC4/MOR, membrane potential dye fluorescence; channel activated by saturating DAMGO dose. AID 2776. actives 42% (n = 920);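 active = compounds whose fluorescence signal differed from control wells by over 3 SD, either direction, in both duplicate plates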
TRPC4 spec: selectivity of TRPC6 inhibitors: effect on mouse TRPC4; AID 2777; actives 61% (n = 920); activity change, negative = inhibition, % at 10 µM; shares compounds with TRPC6 inhibitor; HEK293 TRPC4/mu-opioid, membrane potential fluorescence;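 active = rise or fall in signal beyond 3 SD of buffer-only wells in both replicate plates, either sign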;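 also: integrated kinetic ratio of fluorescence range over baseline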
HEK293 MPD ctr 2-1: parental HEK293 nonspecific activity of TRPC6 inhibitors, second screen; parental HEK293 membrane potential dye fluorescence; maximal acetylcholine challenge after compound addition; actives 31% (n = 920); shares compounds with TRPC6 inhibitor; signal change vs control, % at 10 µM;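 active = membrane potential signal moving either way by over 3 SD of the maximum-effect control, in both duplicate plates, meaning non-specific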
HEK293 MPD ctr-1: parental HEK293 nonspecific activity of TRPC6 inhibitors | shares compounds with TRPC6 inhibitor | parental HEK293 membrane potential dye fluorescence | membrane potential signal change, % at 10 µM | actives 60% (n = 920);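 active = membrane potential signal shifting up or down by more than 3 SD of buffer-only wells, on both duplicate plates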
HEK293 MPD ctr-2: counter-screen for TRPC6 modulators: effect in parental HEK293 cells; membrane potential dye fluorescence; shares compounds with TRPC6 inhibitor; actives 51% (n = 2,400); AID 488924; membrane potential signal change, % at 10 µM;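 active = membrane potential signal moves up or down beyond 5 SD from buffer-only wells, on both duplicate plates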
HEK293 MPD ctr 2-2: second check of TRPC6 modulator effects in parental HEK293 cells | shares compounds with TRPC6 inhibitor | membrane potential dye fluorescence; after compound, maximal acetylcholine stimulation | inhibition, % at 10 µM | actives 14% (n = 2,400) | AID 488926;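 active = membrane potential signal drops by more than 5 SD from the mean control signal, in both duplicate plates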;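 also: plate controls were acetylcholine ECmax control wells for no effect and buffer only wells for full effect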
TRPC4/MOR mod: tests whether TRPC6 modulators also affect mouse TRPC4 | shares compounds with TRPC6 inhibitor | HEK293 TRPC4/mu-opioid, membrane potential fluorescence | percent change from control (negative = decrease, positive = increase), % at 10 µM | actives 69% (n = 2,400) | AID 488927;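 active = membrane potential signal moved up or down beyond 5 SD of buffer control wells, in both duplicate plates, actives on both sides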;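 also: plate controls were assay buffer wells for no effect and DAMGO maximal-effect wells for full effect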
TRPC4/MOR inh 2: mouse TRPC4 off-target activity of TRPC6 modulators, second screen | AID 488928 | HEK293 TRPC4/mu-opioid, membrane potential dye fluorescence; stimulated with maximal-effect DAMGO | shares compounds with TRPC6 inhibitor | actives 55% (n = 2,400) | inhibition, % at 10 µM;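 active = drop in membrane potential signal beyond 5 SD of the control wells in both duplicate plates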;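 also: TRPC4 counter screen for TRPC6 hits run under conditions tuned for TRPC6 not TRPC4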
TRPC6 inh conf: confirmation of mouse TRPC6 inhibitors | shares compounds with TRPC6 inhibitor | actives 43% (n = 3,300) | HEK293-TRPC6, membrane potential dye, ACh-evoked depolarization | inhibition, % at 10 µM | AID 488960;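 active = fluorescence ratio falls more than 5 SD below the full-stimulation control mean, in both duplicate runs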;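 also: integrated fluorescence ratio of peak minus minimum over baseline after agonist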
TRPC6 act conf: confirmation of mouse TRPC6 activators. shares compounds with TRPC6 inhibitor. HEK293-TRPC6 membrane potential dye fluorescence, FDSS. activation, % at 10 µM. actives 11% (n = 2,800);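 active = ratio signal rise beyond 5 SD above unstimulated control wells' mean, seen in both duplicate runs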;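 also: plate controls were buffer EC0 wells for no effect and acetylcholine ECmax response for full effect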
The depositor's hits bear a star; i = inactive; . = not tested or not shown. Shown are actives, neighbours in structure and some others; about 2.3% of the full set was active somewhere.

SMILES	TRPC4 PAM	TRPC4 inh	TRPC6 inhibitor	TRPC4 act	TRPC6 activator	HEK293 MPD ctr-2	HEK293 MPD ctr 2-2	TRPC4/MOR mod	TRPC4/MOR inh 2	TRPC6 inh conf	TRPC6 act conf	others
COC(=O)c1ccc(CN2CCC(Oc3ccc(C(=O)N4CCCCC4)cc3)CC2)cc1	i	i	-5.72*	i	i	139.5%*	i	15.0%*	i	45.5%*	.
CN1CCN(S(=O)(=O)c2ccc(Oc3cccc(C(F)(F)F)c3)nc2)CC1	i	i	i	i	i	.	.	.	.	.	.
CC(=O)N(CCc1ccccc1)Cc1cc2ccc(C)c(C)c2[nH]c1=O	i	i	i	i	i	.	.	.	.	.	.
O=C(Nc1ccc(C2=NCCN2)cc1)c1ccc(C(=O)Nc2ccc(C3=NCCN3)cc2)c(Cl)c1	i	i	i	i	15.8*	307.0%*	i	54.0%*	i	i	154.5%*
CCOC(=O)C1=c2s/c(=C\c3cccnc3)c(=O)n2C(N)=C(C(=O)OC)C1c1cccnc1 (centres undefined)	i	i	-5.1*	i	i	i	i	i	i	i	i
O=C(COC(=O)C1CCC1)NCCc1ccc(Cl)cc1Cl	i	i	i	i	i	.	.	.	.	.	.
COc1ccccc1-c1ccc2nnc(SC)n2n1	i	i	i	i	i	.	.	.	.	.	.
COc1cc2c(cc1OC)C1Cc3ccc(OC)c(OC)c3C[N+]1([O-])CC2 (centres undefined)	i	i	i	i	i	.	.	.	.	.	.
Cc1ccn2c(Nc3ccc4c(c3)OCO4)c(-c3ccc(O)cc3)nc2c1	i	i	-7.11*	i	i	.	.	.	.	i	i	TRPC4 spec 2=i;TRPC4 spec=-13.5%*;HEK293 MPD ctr 2-1=i;HEK293 MPD ctr-1=-154.0%*
c1ccc(Cn2c(CNc3nc4ccccc4n3CCN3CCCCC3)nc3ccccc32)cc1	i	i	-6.65*	i	i	.	.	.	.	i	i	TRPC4 spec 2=59.0%*;TRPC4 spec=11.1%*;HEK293 MPD ctr 2-1=284.5%*;HEK293 MPD ctr-1=6.9%*
Cc1cc(N2CCN(C(=O)c3ccco3)CC2)c2ccccc2n1	i	i	-6.4*	i	i	-168.0%*	i	-29.0%*	28.5%*	i	i
CC(=O)N1c2ccc(S(=O)(=O)NCC3CCC(C(=O)N4CC(C)CC(C)C4)CC3)cc2CC1C (centres undefined)	i	i	i	i	i	.	.	.	.	.	.
N=c1c2c(-c3ccccc3)c(-c3ccccc3)n(Cc3ccco3)c2ncn1CCCO	i	i	-5.1*	i	i	149.5%*	i	20.0%*	76.0%*	i	.
CSCc1c(C(=O)Nc2ccc3c(c2)OCO3)oc2ccccc12	i	i	i	i	i	.	.	.	.	.	.
C=CCNCc1cccn1-c1sc2c(c1C#N)CCCC2	i	i	i	i	i	.	.	.	.	.	.
COc1ccc(-n2c(-c3ccc(Br)cc3)c[n+]3c2CCC3)cc1	i	i	-7.17*	i	i	.	.	.	.	60.5%*	i	TRPC4 spec 2=76.5%*;TRPC4 spec=i;HEK293 MPD ctr 2-1=-75.0%*;HEK293 MPD ctr-1=-192.0%*
O=C(CN(Cc1ccco1)C(=O)CNS(=O)(=O)c1ccc(F)cc1)NCCc1ccccc1	i	i	-5.29*	i	i	i	i	12.5%*	i	i	i
Cc1ccc2nc(N(CCN(C)C)C(=O)c3cc(Cl)sc3Cl)sc2c1	i	i	i	i	i	.	.	.	.	.	.
COc1cccc(OCC(O)CN2CCC(CN3C(=O)c4cccc5cccc(c45)C3=O)CC2)c1 (centres undefined)	i	i	-10.2*	i	i	.	.	.	.	i	i	TRPC4 spec 2=62.0%*;TRPC4 spec=-14.0%*;HEK293 MPD ctr 2-1=i;HEK293 MPD ctr-1=-138.0%*
CCCn1ncc(CN2CCCC(C(=O)c3cccc(OC(C)C)c3)C2)c1C (centres undefined)	i	i	-5.34*	i	i	118.5%*	i	24.0%*	40.5%*	50.5%*	.
CSc1ccc2c(c1)N(CCC1CCCCN1C)c1ccccc1S2 (centres undefined)	i	i	-6.01*	i	i	i	59.0%*	i	85.0%*	67.0%*	i
Cc1ccc(C(=O)C2=C(O)C(=O)N(Cc3cccnc3)C2c2ccc(Br)cc2)o1 (centres undefined)	i	i	i	i	i	.	.	.	.	.	.
CCOC(=O)N1CCN(c2ccc(S(=O)(=O)N(Cc3ccccc3)Cc3ccccc3)cn2)CC1	i	i	-5.32*	i	i	i	i	11.5%*	i	i	i
Cc1cccc(C)c1NC(=O)CNC(=O)c1c(C)nn(-c2ccccc2)c1Cl	i	i	i	i	i	.	.	.	.	.	.
O=c1c2ccccc2[nH]c(=S)n1CCN1CCCC1	i	i	i	i	i	.	.	.	.	.	.
COC(=O)c1ccc(N2CCN(C)CC2)c(NC(=O)c2cccnc2)c1	i	i	-8.53*	50*	i	-443.5%*	84.5%*	-75.5%*	55.5%*	55.0%*	i
CCCCOC(=O)c1ccc(NC(=O)c2ccccc2OC)cc1	i	i	i	i	i	.	.	.	.	.	.
